For assay [1], the target named is T1, Gastrin/cholecystokinin type B receptor (Homo sapiens, UniProt P32239).
T1 sequence (P32239 whole entry): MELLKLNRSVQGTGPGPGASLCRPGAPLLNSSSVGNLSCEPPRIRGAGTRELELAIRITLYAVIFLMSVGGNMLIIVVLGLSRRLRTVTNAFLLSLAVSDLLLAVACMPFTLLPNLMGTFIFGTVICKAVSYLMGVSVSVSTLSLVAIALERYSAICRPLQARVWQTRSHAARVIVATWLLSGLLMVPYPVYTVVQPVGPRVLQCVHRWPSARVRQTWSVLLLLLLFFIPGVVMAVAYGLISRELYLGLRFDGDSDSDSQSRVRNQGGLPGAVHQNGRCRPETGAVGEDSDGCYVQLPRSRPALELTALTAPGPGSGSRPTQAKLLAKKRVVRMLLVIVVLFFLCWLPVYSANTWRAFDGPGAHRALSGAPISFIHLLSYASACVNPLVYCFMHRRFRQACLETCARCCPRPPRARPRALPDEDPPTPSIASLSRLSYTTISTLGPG
The experiment in a line: Displacement of CCK-8 from human Cholecystokinin type B receptor expressing CHO cell membranes. As to conditions: for Log IC50: cho.

The species named for assay [2] is Cavia porcellus. Put plainly: Effective concentration required to induce contraction of guinea pig gall bladder.
The target of assay [3] is T2, Cholecystokinin receptor type A (Homo sapiens, UniProt P32238).
T2 sequence (P32238 whole entry): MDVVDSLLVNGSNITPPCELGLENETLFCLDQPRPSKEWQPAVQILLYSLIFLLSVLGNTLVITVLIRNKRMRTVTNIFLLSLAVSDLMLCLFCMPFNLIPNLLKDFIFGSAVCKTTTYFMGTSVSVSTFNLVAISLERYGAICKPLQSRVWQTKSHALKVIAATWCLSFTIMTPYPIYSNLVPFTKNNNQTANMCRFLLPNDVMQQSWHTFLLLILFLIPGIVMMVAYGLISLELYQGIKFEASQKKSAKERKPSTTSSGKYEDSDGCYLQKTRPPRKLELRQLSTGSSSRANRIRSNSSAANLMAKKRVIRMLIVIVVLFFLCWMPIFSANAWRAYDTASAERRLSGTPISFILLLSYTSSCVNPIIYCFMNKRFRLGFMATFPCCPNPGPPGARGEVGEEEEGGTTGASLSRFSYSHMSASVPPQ
The experiment in a line: Displacement of CCK-8 from CHO cell membranes expressing human Cholecystokinin type A receptor. As to conditions: for Log IC50: cho.

Assay [4] is filed under the species Cavia porcellus. The experiment in a line: Percent contraction induced by compound at […] in guinea pig gall bladder was determined; Inactive. It is filed as functional.
The target in assay [5] is T3, Cholecystokinin receptor type A (Cavia porcellus, UniProt Q63931).
T3 sequence (Q63931 whole entry): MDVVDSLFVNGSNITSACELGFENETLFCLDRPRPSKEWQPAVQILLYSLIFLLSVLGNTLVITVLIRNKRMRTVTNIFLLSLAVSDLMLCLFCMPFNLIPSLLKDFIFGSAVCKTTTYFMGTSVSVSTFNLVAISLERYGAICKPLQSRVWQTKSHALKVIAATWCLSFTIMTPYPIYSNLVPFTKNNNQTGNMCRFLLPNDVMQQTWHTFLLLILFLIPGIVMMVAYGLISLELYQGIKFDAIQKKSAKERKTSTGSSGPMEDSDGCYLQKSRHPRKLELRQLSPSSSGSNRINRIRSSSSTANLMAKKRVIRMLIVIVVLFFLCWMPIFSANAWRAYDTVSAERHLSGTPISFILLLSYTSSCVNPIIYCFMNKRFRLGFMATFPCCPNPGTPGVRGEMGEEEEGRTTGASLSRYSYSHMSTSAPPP
The experiment in a line: Antagonist activity against CCK-8 induced responses in guinea pig gall bladder was determined. It is filed as functional, tissue-based. As to conditions: for Kb: read-out: pA2 (converted). A digest of the protocol: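 Isolated guinea pig gallbladder rings in physiological salt solution at 37 °C, 95% O2/5% CO2, pH 7.4, under 1 g resting tension, with isometric force recording. Tissues from at least three animals were incubated 60 min with antagonist (three to five concentrations), then given a cumulative sulfated CCK-8 curve. Paired untreated tissue served as time/solvent control for the concentration ratio. pA2 was derived by Schild analysis.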

The species named for assay [6] is Cavia porcellus. The experiment in a line: Percent contraction induced by compound at […] in guinea pig gall bladder was determined. The format is functional.

Activity calls are given as the source filed them. No cut-off for these calls is given here.

A word on the IC50: it is the concentration at which inhibition is half-maximal. A high value points to weaker potency in that assay. As a reminder, the EC50 is the midpoint of the concentration-response curve. A low value points to an effect from little substance. In the case of `CC(=O)N[C@@H](Cc1c[nH]c2ccccc12)C(=O)N[C@@H](CCCCNC(=O)Nc1ccccc1C)C(=O)N[C@@H](CC(=O)O)C(=O)N[C@@H](Cc1ccc(C)cc1)C(N)=O` [listing 1 of 2 here], the IC50 in assay [1] was 5.01 µM; in assay [3] it was 0.02 µM. Besides, the midpoint of the response in the assay listed under Cavia porcellus [2], the EC50, lay at 0.00158 µM.

For `Cc1cccc(NC(=O)N[C@@H]2N=C(c3ccccc3)c3ccccc3N(C)C2=O)c1` [L-365260], in assay [3], the IC50 was 0.158 µM.

In general, pA2 refers to the negative logarithm of the molar antagonist concentration that doubles the agonist concentration needed for the same response. High values mean higher antagonist potency, low ones lower antagonist potency. As for `CC(=O)N[C@@H](Cc1c[nH]c2ccccc12)C(=O)NC(Cc1cccc(NC(=O)Nc2ccccc2C)c1)C(=O)N[C@@H](CC(=O)O)C(=O)N[C@H](Cc1ccc(C)cc1)C(N)=O` (stereo not given in full), the “Log IC50” value in assay [1] is recorded as -5; in assay [3] it was -7. In addition, in the assay filed under Cavia porcellus [4], the result was inactive. The molecule also had a pA2 in assay [5] of 7.2.

Consider `CC(=O)N[C@@H](Cc1c[nH]c2ccccc12)C(=O)N[C@@H](Cc1ccc(NC(=O)Nc2ccccc2C)cc1)C(=O)N[C@@H](CC(=O)O)C(=O)N[C@@H](Cc1ccc(C)cc1)C(N)=O`, for which the IC50 in assay [1] was 100 µM; in assay [3], 0.0316 µM. The Kb in assay [5] is 0.0398 µM.

As to `CC(=O)N[C@@H](Cc1c[nH]c2ccccc12)C(=O)N[C@@H](Cc1ccc(NC(=O)Nc2ccccc2Cl)cc1)C(=O)N[C@@H](CC(=O)O)C(=O)N[C@@H](Cc1ccc(C)cc1)C(N)=O`, the IC50 in assay [1] was 63.1 µM; in assay [3], 0.1 µM. Further, the Kb in assay [5] was 0.0794 µM.

In the case of `CC(=O)N[C@@H](Cc1c[nH]c2ccccc12)C(=O)N[C@@H](CCCCNC(=O)Nc1ccccc1Cl)C(=O)N[C@@H](CC(=O)O)C(=O)N[C@@H](Cc1ccc(C)cc1)C(N)=O` [listing 1 of 2 here], the Activity in the assay listed under Cavia porcellus [6] is reported as 117%.

With `CC(=O)N[C@@H](Cc1c[nH]c2ccccc12)C(=O)NC(Cc1ccc(NC(=O)Nc2ccccc2Cl)cc1)C(=O)N[C@@H](CC(=O)O)C(=O)N[C@H](Cc1ccc(C)cc1)C(N)=O` (stereo not given in full), the result in the assay listed under Cavia porcellus [4] was inactive.

For `CC(=O)N[C@@H](Cc1c[nH]c2ccccc12)C(=O)N[C@@H](CCCCNC(=O)Nc1ccccc1C)C(=O)N[C@@H](CC(=O)O)C(=O)N[C@@H](Cc1ccc(C)cc1)C(N)=O` [listing 2 of 2 here], the Activity in the assay filed under Cavia porcellus [6] amounted to 105%.

For the molecule `CC(=O)N[C@H](Cc1c[nH]c2ccccc12)C(=O)NC(Cc1cccc(NC(=O)Nc2ccccc2C)c1)C(=O)N[C@H](CC(=O)O)C(=O)N[C@@H](Cc1ccc(C)cc1)C(N)=O` (stereo not given in full), the “Log IC50” value in assay [1] is given as -4.3; in assay [3] it was -7.2. Moreover, the result in the assay listed under Cavia porcellus [4] was inactive. Besides, the pA2 in assay [5] came to 7.4.

Regarding `CC(=O)N[C@@H](Cc1c[nH]c2ccccc12)C(=O)NC(Cc1ccc(NC(=O)Nc2ccccc2C)cc1)C(=O)N[C@@H](CC(=O)O)C(=O)N[C@H](Cc1ccc(C)cc1)C(N)=O` (stereo not given in full), the outcome in the assay listed under Cavia porcellus [4] was inactive.

Regarding `CC(=O)N[C@@H](Cc1c[nH]c2ccccc12)C(=O)N[C@@H](CCCCNC(=O)Nc1ccccc1Cl)C(=O)N[C@@H](CC(=O)O)C(=O)N[C@@H](Cc1ccc(C)cc1)C(N)=O` [listing 2 of 2 here], the “Log IC50” value is -6 in assay [1] and -8.3 in assay [3]. Further, the midpoint of the response in the assay filed under Cavia porcellus [2], the EC50, lay at 0.000501 µM.

For the origin of these results see ChEMBL document CHEMBL1128735, “CCK-A receptor selective antagonists derived from the CCK-A receptor selective tetrapeptide agonist Boc-Trp-Lys(Tac)-Asp-MePhe-NH2 (A-71623)” (J Med Chem, 1995).
